Source: ChEMBL document CHEMBL4342411, “Novel multitarget 5-arylidenehydantoins with arylpiperazinealkyl fragment: Pharmacological evaluation and investigation of cytotoxicity and metabolic stability” (Bioorg Med Chem, 2019)

target: T1, 5-hydroxytryptamine receptor 1A (Homo sapiens) (UniProt P08908); assay: Antagonist activity at human recombinant 5-HT1A receptor expressed in CHOK1 cells incubated for 25 mins followed by addition of […] by microbeta2 scintillation counter relative to control; type: cell-based; details: not given
T1 sequence (whole entry): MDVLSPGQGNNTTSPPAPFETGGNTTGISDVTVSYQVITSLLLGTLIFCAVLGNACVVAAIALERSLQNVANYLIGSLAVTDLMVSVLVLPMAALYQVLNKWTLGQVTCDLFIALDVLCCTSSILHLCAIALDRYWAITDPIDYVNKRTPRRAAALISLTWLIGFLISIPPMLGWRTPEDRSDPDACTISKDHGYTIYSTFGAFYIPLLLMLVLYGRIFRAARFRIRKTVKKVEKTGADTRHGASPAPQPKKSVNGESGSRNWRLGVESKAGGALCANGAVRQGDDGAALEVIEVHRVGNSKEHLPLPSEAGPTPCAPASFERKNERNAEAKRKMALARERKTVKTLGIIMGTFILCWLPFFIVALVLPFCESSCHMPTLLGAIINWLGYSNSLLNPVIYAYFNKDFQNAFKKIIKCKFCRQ
Outline: (§1)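 Aequorin Ca2+ assay in antagonist mode in CHO-K1 cells expressing human 5-HT1A, Gα16 and mitochondrial aequorin, loaded with 5 μM coelenterazine h. Cells were injected onto the compounds (8–10 concentrations) and incubated for 25 min.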

| Emax [%] | SMILES |
| --- | --- |
| 3 | COc1ccc(/C=C2\NC(=O)N(CCCCN3CCN(c4ccccc4OC)CC3)C2=O)cc1OC1CCCC1 |

test system: SW480; assay: Cytotoxicity against human SW480 cells assessed as growth inhibition measured after 72 hrs by MTT assay; type: functional, cell-based; details: SW480, 72 h
Outline: (§2)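 Cells were seeded at 1 × 10^4 per well: SW480 in MEM, PC3 in RPMI 1640, HaCaT in DMEM high glucose, each with 10% FBS. Compounds were added at 10–140 µM and incubated for 72 h. MTT was then added at 0.5 mg/mL in serum-free medium for 4 h at 37 °C. Formazan was dissolved in DMSO/isopropanol (1:1) and read at 570 nm. IC50 was given in µM; untreated cells served as control.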

| SMILES | IC50 [nM] |
| --- | --- |
| COc1ccc(/C=C2\NC(=O)N(CCCCN3CCN(c4ccccc4OC)CC3)C2=O)cc1OC1CCCC1 | 185000 |

test system: Mus musculus; assay: Effect on locomotor activity in Swiss albino mouse at 0.625 to 2.5 mg/kg, ip; type: ADME, organism-based; details: in vivo
Outline: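 Male Swiss albino mice were dosed ip in 1% Tween 80 at 10 ml/kg 60 min before testing. Each mouse was placed individually in a cage in a photobeam activity monitor. Ambulation crossings were counted from 2 to 6 min.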

| SMILES | Activity |
| --- | --- |
| COc1ccc(/C=C2\NC(=O)N(CCCCN3CCN(c4ccccc4OC)CC3)C2=O)cc1OC1CCCC1 | Non-Toxic |

target: T2, 5-hydroxytryptamine receptor 7 (Homo sapiens, UniProt P34969); assay: Antagonist activity at human recombinant 5-HT7 receptor expressed in CHOK1 cells measured after 60 mins in the presence of serotonin by LANCE TR-FRET assay relative to control; type: cell-based; details: not given
T2 sequence (P34969 whole entry): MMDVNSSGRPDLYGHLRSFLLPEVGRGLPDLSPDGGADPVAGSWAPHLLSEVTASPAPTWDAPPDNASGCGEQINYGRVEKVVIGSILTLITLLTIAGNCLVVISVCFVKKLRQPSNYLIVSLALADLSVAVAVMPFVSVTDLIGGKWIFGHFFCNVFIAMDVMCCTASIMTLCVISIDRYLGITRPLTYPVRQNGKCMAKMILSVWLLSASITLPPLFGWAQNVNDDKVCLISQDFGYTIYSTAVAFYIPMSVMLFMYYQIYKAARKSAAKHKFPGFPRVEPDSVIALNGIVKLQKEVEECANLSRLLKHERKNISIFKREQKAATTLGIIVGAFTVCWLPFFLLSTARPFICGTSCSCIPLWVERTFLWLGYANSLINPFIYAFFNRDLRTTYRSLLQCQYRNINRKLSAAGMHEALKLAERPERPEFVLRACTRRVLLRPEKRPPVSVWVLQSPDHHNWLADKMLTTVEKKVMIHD

| Emax [%] | SMILES |
| --- | --- |
| 33 | COc1ccc(/C=C2\NC(=O)N(CCCCN3CCN(c4ccccc4OC)CC3)C2=O)cc1OC1CCCC1 |

test system: not listed separately; assay: in vitro; details: CD1, mouse, liver microsomes

| half-life [min] | SMILES |
| --- | --- |
| 12.8 | COc1ccc(/C=C2\NC(=O)N(CCCCN3CCN(c4ccccc4OC)CC3)C2=O)cc1OC1CCCC1 |

target: T1, 5-hydroxytryptamine receptor 1A (Homo sapiens); assay: Agonist activity at human recombinant 5-HT1A receptor expressed in CHOK1 cells measured after 1 hr by microbeta2 scintillation counter relative to control; type: cell-based; details: not given
Outline: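 Aequorin Ca2+ assay in CHO-K1 cells coexpressing mitochondrial aequorin, human 5-HT1A and Gα16. Thawed cells were loaded with coelenterazine h (5 μM final) for 16 h at 16 °C in the dark with agitation, then diluted to 5000 cells/ml. After 1 h they were injected onto the compounds (8–10 concentrations) and luminescence was recorded for 30 s.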

| Emax [%] | SMILES |
| --- | --- |
| 6 | COc1ccc(/C=C2\NC(=O)N(CCCCN3CCN(c4ccccc4OC)CC3)C2=O)cc1OC1CCCC1 |

target: T2, 5-hydroxytryptamine receptor 7; assay: biochemical; type: cell-based, CHO; details: not given

| Ki [nM] | SMILES |
| --- | --- |
| 1 | COc1ccc(/C=C2\NC(=O)N(CCCCN3CCN(c4ccccc4OC)CC3)C2=O)cc1OC1CCCC1 |

test system: HaCaT; assay: Cytotoxicity against human HaCaT cells assessed as growth inhibition measured after 72 hrs by MTT assay; type: cell-based; details: not given; outline: as §2

| SMILES | IC50 [nM] |
| --- | --- |
| COc1ccc(/C=C2\NC(=O)N(CCCCN3CCN(c4ccccc4OC)CC3)C2=O)cc1OC1CCCC1 | 151000 |

test system: not listed separately; assay: Selectivity index, ratio of IC50 for human HaCaT cells for human PC3 cells; type: toxicity; details: HaCaT cells versus PC3 cells, read-out: Ratio IC50

| SMILES | selectivity ratio |
| --- | --- |
| COc1ccc(/C=C2\NC(=O)N(CCCCN3CCN(c4ccccc4OC)CC3)C2=O)cc1OC1CCCC1 | 0.59 |

target: 5-hydroxytryptamine receptor 2A (Homo sapiens) (UniProt P28223); assay: not given; details: HEK293, at 0.1 µM
Sequence (P28223 whole entry): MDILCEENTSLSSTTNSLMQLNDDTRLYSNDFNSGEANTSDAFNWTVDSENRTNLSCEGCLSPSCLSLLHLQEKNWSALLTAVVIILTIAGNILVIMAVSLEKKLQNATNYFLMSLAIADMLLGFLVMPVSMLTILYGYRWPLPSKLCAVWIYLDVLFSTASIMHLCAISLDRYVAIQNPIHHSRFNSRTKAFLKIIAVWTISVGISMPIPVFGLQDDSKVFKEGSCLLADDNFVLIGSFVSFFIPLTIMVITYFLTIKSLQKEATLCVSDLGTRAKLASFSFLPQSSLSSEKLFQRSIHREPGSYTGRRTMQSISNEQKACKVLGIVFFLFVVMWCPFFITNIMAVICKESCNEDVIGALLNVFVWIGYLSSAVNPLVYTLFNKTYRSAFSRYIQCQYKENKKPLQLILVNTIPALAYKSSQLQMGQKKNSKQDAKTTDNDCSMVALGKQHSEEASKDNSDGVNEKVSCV

| inhibition [%] | SMILES |
| --- | --- |
| 50 | COc1ccc(/C=C2\NC(=O)N(CCCCN3CCN(c4ccccc4OC)CC3)C2=O)cc1OC1CCCC1 |

target: T2, 5-hydroxytryptamine receptor 7; assay: Antagonist activity at human recombinant 5-HT7 receptor expressed in CHOK1 cells assessed as equilibrium binding constant measured after 60 mins in the presence of serotonin by LANCE TR-FRET assay; type: cell-based; details: not given

| Kb [nM] | SMILES |
| --- | --- |
| 73 | COc1ccc(/C=C2\NC(=O)N(CCCCN3CCN(c4ccccc4OC)CC3)C2=O)cc1OC1CCCC1 |

test system: not listed separately; assay: in vitro; details: CD1, mouse, liver microsomes; remark: another data set of the same source

| microsomal CLint [µL/min/mg] | SMILES |
| --- | --- |
| 136 | COc1ccc(/C=C2\NC(=O)N(CCCCN3CCN(c4ccccc4OC)CC3)C2=O)cc1OC1CCCC1 |

test system: PC-3; assay: Cytotoxicity against human PC3 cells assessed as growth inhibition measured after 72 hrs by MTT assay; type: functional, cell-based; details: PC-3, 72 h; outline: as §2

| SMILES | IC50 [nM] |
| --- | --- |
| COc1ccc(/C=C2\NC(=O)N(CCCCN3CCN(c4ccccc4OC)CC3)C2=O)cc1OC1CCCC1 | 254000 |

target: T3, 5-hydroxytryptamine receptor 1A (Homo sapiens, UniProt P08908); assay: Antagonist activity at human recombinant 5-HT1A receptor expressed in CHOK1 cells incubated for 25 mins followed by addition of methiothepin by microbeta2 scintillation counter; type: cell-based; details: in the assay text read “serotonin” for “methiothepin”; read-out: IC50; outline: as §1
T3 sequence (P08908 whole entry): T1 sequence (whole entry)

| IC50 [nM] | SMILES |
| --- | --- |
| 54 | COc1ccc(/C=C2\NC(=O)N(CCCCN3CCN(c4ccccc4OC)CC3)C2=O)cc1OC1CCCC1 |

same assay, conditions: read-out: pIC50 (converted)

| IC50 [nM] | SMILES |
| --- | --- |
| 61.7 | COc1ccc(/C=C2\NC(=O)N(CCCCN3CCN(c4ccccc4OC)CC3)C2=O)cc1OC1CCCC1 |

target: 3',5'-cyclic-AMP phosphodiesterase 4B (Homo sapiens) (UniProt Q07343); assay: Inhibition of human recombinant full length N-terminal GST-tagged PDE4B1 expressed in baculovirus infected Sf9 cells at 10^-5 M using cAMP as substrate incubated for 20 mins followed by substrate addition by luciferase assay relative to control; details: not given
Sequence (Q07343 whole entry): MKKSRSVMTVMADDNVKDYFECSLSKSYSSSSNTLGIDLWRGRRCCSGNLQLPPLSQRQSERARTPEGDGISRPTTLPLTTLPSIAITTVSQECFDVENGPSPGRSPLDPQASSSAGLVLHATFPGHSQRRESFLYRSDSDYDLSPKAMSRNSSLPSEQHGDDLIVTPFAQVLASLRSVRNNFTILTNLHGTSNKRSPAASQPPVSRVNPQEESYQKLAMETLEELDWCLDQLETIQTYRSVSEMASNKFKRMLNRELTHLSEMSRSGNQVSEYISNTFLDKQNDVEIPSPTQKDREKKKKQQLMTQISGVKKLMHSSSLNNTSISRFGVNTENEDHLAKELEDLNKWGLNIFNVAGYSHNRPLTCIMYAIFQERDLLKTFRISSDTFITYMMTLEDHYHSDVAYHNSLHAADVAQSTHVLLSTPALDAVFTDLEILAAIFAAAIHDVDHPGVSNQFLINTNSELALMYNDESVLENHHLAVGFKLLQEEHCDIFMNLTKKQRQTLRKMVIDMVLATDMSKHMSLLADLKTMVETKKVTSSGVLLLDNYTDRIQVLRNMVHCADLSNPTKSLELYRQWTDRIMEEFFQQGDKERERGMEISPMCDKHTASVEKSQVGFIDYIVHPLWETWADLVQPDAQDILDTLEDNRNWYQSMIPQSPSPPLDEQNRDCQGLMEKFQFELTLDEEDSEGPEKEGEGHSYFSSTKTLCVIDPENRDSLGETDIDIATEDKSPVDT

| inhibition [%] | SMILES |
| --- | --- |
| 14 | COc1ccc(/C=C2\NC(=O)N(CCCCN3CCN(c4ccccc4OC)CC3)C2=O)cc1OC1CCCC1 |

test system: Mus musculus; assay: Antidepressant activity in Swiss albino mouse assessed as decrease in immobility time at 0.625 to 2.5 mg/kg, ip measured after 60 mins by forced swim test relative to control; type: functional; set-up: scale not given: the % may be the effect or the level left; details: not given
Outline: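 Male Swiss albino mice (22–26 g), 7–10 per dose, were dosed ip in 1% Tween 80 at 10 ml/kg 60 min before the test. In the Porsolt test, each mouse was placed for 6 min in a cylinder with 6 cm of water at 23–25 °C. Immobility was scored over the last 4 min and compared with vehicle controls by ANOVA/Bonferroni.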

| SMILES | Activity [%] |
| --- | --- |
| COc1ccc(/C=C2\NC(=O)N(CCCCN3CCN(c4ccccc4OC)CC3)C2=O)cc1OC1CCCC1 | 30 |

target: 5-hydroxytryptamine receptor 6 (Homo sapiens) (UniProt P50406); assay: Displacement of [3H]-LSD from human recombinant 5-HT6 receptor expressed in CHO cells at 10^-6 M incubated for 60 mins by microbeta2 scintillation counter relative to control; type: cell-based; details: not given
Sequence (P50406 whole entry): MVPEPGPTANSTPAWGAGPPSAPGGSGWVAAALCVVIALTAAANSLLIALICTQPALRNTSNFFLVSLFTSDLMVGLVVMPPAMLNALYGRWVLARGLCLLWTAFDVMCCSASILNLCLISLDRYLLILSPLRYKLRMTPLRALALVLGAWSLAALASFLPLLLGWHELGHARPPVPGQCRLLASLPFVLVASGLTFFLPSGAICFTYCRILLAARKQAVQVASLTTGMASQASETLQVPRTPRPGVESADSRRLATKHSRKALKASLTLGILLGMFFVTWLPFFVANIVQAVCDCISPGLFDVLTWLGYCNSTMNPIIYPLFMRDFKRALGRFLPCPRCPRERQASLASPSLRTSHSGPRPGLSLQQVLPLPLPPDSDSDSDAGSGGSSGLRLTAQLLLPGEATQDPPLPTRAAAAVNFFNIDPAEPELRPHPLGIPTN
Outline: (§3)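 Radioligand displacement from recombinant human receptor membranes, tested at two final concentrations (10^-6 and 10^-7 M), with scintillation counting. Results were expressed as percent inhibition of specific binding.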

| inhibition [%] | SMILES |
| --- | --- |
| 5 | COc1ccc(/C=C2\NC(=O)N(CCCCN3CCN(c4ccccc4OC)CC3)C2=O)cc1OC1CCCC1 |

target: T2, 5-hydroxytryptamine receptor 7; assay: Antagonist activity at human recombinant 5-HT7 receptor expressed in CHOK1 cells measured after 60 mins in the presence of serotonin by LANCE TR-FRET assay; type: cell-based; details: not given

| IC50 [nM] | SMILES |
| --- | --- |
| 219 | COc1ccc(/C=C2\NC(=O)N(CCCCN3CCN(c4ccccc4OC)CC3)C2=O)cc1OC1CCCC1 |

target: 5-hydroxytryptamine receptor 2A (Homo sapiens) (UniProt P28223); assay: not given; details: HEK293, at 1 µM

| inhibition [%] | SMILES |
| --- | --- |
| 95 | COc1ccc(/C=C2\NC(=O)N(CCCCN3CCN(c4ccccc4OC)CC3)C2=O)cc1OC1CCCC1 |

target: 5-hydroxytryptamine receptor 6 (Homo sapiens) (UniProt P50406); assay: Displacement of [3H]-LSD from human recombinant 5-HT6 receptor expressed in CHO cells at 10^-7 M incubated for 60 mins by microbeta2 scintillation counter relative to control; type: cell-based; details: not given; outline: as §3

| inhibition [%] | SMILES |
| --- | --- |
| 0 | COc1ccc(/C=C2\NC(=O)N(CCCCN3CCN(c4ccccc4OC)CC3)C2=O)cc1OC1CCCC1 |

target: T1, 5-hydroxytryptamine receptor 1A (Homo sapiens); assay: Antagonist activity at human recombinant 5-HT1A receptor expressed in CHOK1 cells assessed as equilibrium binding constant incubated for 25 mins followed by addition of methiothepin by microbeta2 scintillation counter; type: cell-based; details: in the assay text read “serotonin” for “methiothepin”; outline: as §1

| Kb [nM] | SMILES |
| --- | --- |
| 1.7 | COc1ccc(/C=C2\NC(=O)N(CCCCN3CCN(c4ccccc4OC)CC3)C2=O)cc1OC1CCCC1 |

target: T2, 5-hydroxytryptamine receptor 7; assay: Agonist activity at human recombinant 5-HT7 receptor expressed in CHOK1 cells by LANCE TR-FRET assay relative to control; type: cell-based; details: not given
Outline: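 cAMP assay in CHO-K1 cells expressing human 5-HT7 […], at 2x10^5 cells/ml in HBSS with 5 mM HEPES, IBMX and 0.1% BSA, pH 7.4. Cells were stimulated with the compounds (8 concentrations) for 60 min at room temperature. cAMP was read by LANCE Ultra TR-FRET after 1 h with tracer and antibody. EC50 was obtained by nonlinear regression.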

| Emax [%] | SMILES |
| --- | --- |
| 14 | COc1ccc(/C=C2\NC(=O)N(CCCCN3CCN(c4ccccc4OC)CC3)C2=O)cc1OC1CCCC1 |

target: T3, 5-hydroxytryptamine receptor 1A; assay: Displacement of [3H]-8-OH-DPAT from human recombinant 5-HT1A receptor expressed in HEK293 cells incubated for 60 mins by microbeta2 scintillation counter; type: cell-based; details: not given

| Ki [nM] | SMILES |
| --- | --- |
| 1 | COc1ccc(/C=C2\NC(=O)N(CCCCN3CCN(c4ccccc4OC)CC3)C2=O)cc1OC1CCCC1 |

test system: not listed separately; assay: Metabolic stability in mouse liver microsomes assessed as metabolite formation measured after 30 mins in the presence of NADPH by LC-MS/MS analysis; type: ADME, Microsome; details: 0.5 h
Outline: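 Compound (20 µM final) was preincubated with mouse liver microsomes (0.4 mg/mL) in 100 mM potassium phosphate, pH 7.4, at 37 °C for 15 min. The reaction was started with an NADPH-regenerating system and sampled at 5, 15 and 30 min. Levallorphan internal standard was added, the reaction was stopped with perchloric acid, and samples were analysed by LC-MS/MS. No-NADPH incubations served as negative controls.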

| Drug metabolism | SMILES |
| --- | --- |
| Metabolite_Detected | COc1ccc(/C=C2\NC(=O)N(CCCCN3CCN(c4ccccc4OC)CC3)C2=O)cc1OC1CCCC1 |

test system: not listed separately; assay: Selectivity index, ratio of IC50 for human HaCaT cells to IC50 for human SW480 cells; details: not given

| SMILES | Ratio IC50 |
| --- | --- |
| COc1ccc(/C=C2\NC(=O)N(CCCCN3CCN(c4ccccc4OC)CC3)C2=O)cc1OC1CCCC1 | 0.81 |
